pEC50, pIC50: −log10 of the molar value. The source made the active and inactive calls. The rule behind the calls is not given here.
Tests used:
[1] = molecular target: T1, 3',5'-cyclic-AMP phosphodiesterase 4D (Homo sapiens, UniProt Q08499); test: Inhibition of human PDE4D
[2] = molecular target: cGMP-specific 3',5'-cyclic phosphodiesterase (Homo sapiens, UniProt O76074); test: Inhibition of PDE5
[3] = molecular target: T1, 3',5'-cyclic-AMP phosphodiesterase 4D; test: Inhibition of human PDE4D in U937 cells assessed as cAMP level at 10 uM relative to control; assay type: cell-based; set-up: scale not given: the % may be the effect or the level left; settings: U-937
How it was run: (§1)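 cAMP content of U937 cells was measured after compound exposure and reported as a percentage of the untreated control level. Separately, an EC50 was derived for cAMP accumulation in the same cells.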

[4] = Inhibition of PDE3
[5] = Inhibition of PDE7
[6] = test system: Mus musculus; test: Inhibition of ovalbumin-induced eosinophil peroxidase activity in mouse bronchoalveolar lavage fluid at 30 mg/kg measured after 62 hrs of ovalbumin challenge relative to control; assay type: functional; settings: Lung
How it was run: (§2)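 Mice received an ovalbumin inhalation challenge, with compounds given in 0.5% CMC vehicle. Bronchoalveolar lavage fluid was collected 62 h after OVA inhalation, and eosinophil peroxidase activity was measured as a marker of eosinophil infiltration. Data are mean ± SD, n = 9–10 per group, compared with the vehicle group.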

[7] = test system: Mus musculus; test: Inhibition of ovalbumin-induced airway hyperresponsiveness in mouse at 30 mg/kg measured after 48 hrs of ovalbumin challenge; assay type: functional, organism-based; set-up: dose 30 mg/kg
[8] = Inhibition of PDE4
[9] = test system: Mus musculus; test: Inhibition of ovalbumin-induced eosinophil peroxidase activity in mouse bronchoalveolar lavage fluid at 100 mg/kg measured after 62 hrs of ovalbumin challenge relative to control; assay type: functional; settings: Lung; how it was run: as §2
[10] = test system: Mus musculus; test: Inhibition of ovalbumin-induced airway hyperresponsiveness in mouse at 100 mg/kg measured after 48 hrs of ovalbumin challenge; assay type: functional, organism-based; set-up: dose 100 mg/kg
[11] = molecular target: T1, 3',5'-cyclic-AMP phosphodiesterase 4D; test: Inhibition of human PDE4D in U937 cells assessed as cAMP accumulation; assay type: cell-based, U-937; how it was run: as §1
[12] = molecular target: T1, 3',5'-cyclic-AMP phosphodiesterase 4D; test: Inhibition of human PDE4D in U937 cells assessed as cAMP level at 20 uM relative to control; assay type: cell-based; set-up: scale not given: the % may be the effect or the level left; settings: U-937; how it was run: as §1

T1 sequence (Q08499 whole entry): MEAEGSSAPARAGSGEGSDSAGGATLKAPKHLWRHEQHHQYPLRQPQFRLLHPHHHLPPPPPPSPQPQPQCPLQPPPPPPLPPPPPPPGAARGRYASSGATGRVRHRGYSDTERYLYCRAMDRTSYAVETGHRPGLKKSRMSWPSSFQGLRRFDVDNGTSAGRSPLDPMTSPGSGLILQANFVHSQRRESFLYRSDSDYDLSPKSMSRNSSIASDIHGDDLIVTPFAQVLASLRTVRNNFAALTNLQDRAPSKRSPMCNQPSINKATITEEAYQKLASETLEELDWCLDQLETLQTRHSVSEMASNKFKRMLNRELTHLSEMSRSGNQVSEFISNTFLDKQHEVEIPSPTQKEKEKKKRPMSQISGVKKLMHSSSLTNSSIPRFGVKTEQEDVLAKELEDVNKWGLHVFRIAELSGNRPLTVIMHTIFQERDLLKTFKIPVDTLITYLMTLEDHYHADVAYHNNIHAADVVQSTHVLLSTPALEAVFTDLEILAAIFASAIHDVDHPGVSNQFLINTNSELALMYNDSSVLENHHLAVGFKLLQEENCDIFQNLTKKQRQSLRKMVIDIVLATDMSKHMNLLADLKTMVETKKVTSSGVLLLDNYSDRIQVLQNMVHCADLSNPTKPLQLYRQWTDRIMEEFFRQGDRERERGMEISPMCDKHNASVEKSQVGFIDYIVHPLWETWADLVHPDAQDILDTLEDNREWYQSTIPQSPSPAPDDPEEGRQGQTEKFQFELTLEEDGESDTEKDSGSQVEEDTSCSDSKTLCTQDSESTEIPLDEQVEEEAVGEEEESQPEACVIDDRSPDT

pIC50 [1]	SMILES	further results
7.05	COc1ccc(-c2ccnc3cc(-c4ccc(Cl)cc4)nn23)cc1OC1CCCC1	
7.15	COc1ccc(-c2ccnc3cc(-c4ccccc4OC)nn23)cc1OC1CCCC1	
6.85	COc1ccc(-c2ccnc3cc(-c4ccccc4Br)nn23)cc1OC1CCCC1	
7.41	FC(F)Oc1ccc(-c2ccnc3cc(-c4cccc(C(F)F)c4)nn23)cc1OCC1CC1	
7.34	CC(C)Oc1cccc(-c2cc3nccc(-c4ccc(OC(F)F)c(OCC5CC5)c4)n3n2)c1	
7.17	CCN(CC)C(=O)c1cccc(-c2cc3nccc(-c4ccc(OC(F)F)c(OCC5CC5)c4)n3n2)c1	
7.15	COc1ccc(-c2ccnc3cc(-c4ccccc4)nn23)cc1OC1CCCC1	
7.55	CCNC(=O)c1cccc(-c2cc3nccc(-c4ccc(OC(F)F)c(OCC5CC5)c4)n3n2)c1	
7.22	COc1ccc(-c2cc3nccc(-c4ccc(OC)c(OC5CCCC5)c4)n3n2)cc1	
8.22	FC(F)Oc1ccc(-c2ccnc3cc(-c4cccc(I)c4)nn23)cc1OCC1CC1	pIC50 [2]: < 5.30; Activity [3]: 19.8%; pIC50 [4]: 5.70; pIC50 [5]: < 5.30
6.89	FC(F)Oc1ccc(-c2ccnc3cc(-c4ccccc4)nn23)cc1OCC1CC1	
7.64	CN(C)C(=O)c1cccc(-c2cc3nccc(-c4ccc(OC(F)F)c(OCC5CC5)c4)n3n2)c1	
6.80	COCCOC(=O)c1cccc(-c2cc3nccc(-c4ccc(OC(F)F)c(OCC5CC5)c4)n3n2)c1	
7.49	C=CCOc1cccc(-c2cc3nccc(-c4ccc(OC(F)F)c(OCC5CC5)c4)n3n2)c1	
7.19	O=C(c1cccc(-c2cc3nccc(-c4ccc(OC(F)F)c(OCC5CC5)c4)n3n2)c1)N1CCCCC1	
6.82	NC(=O)Nc1cccc(-c2cc3nccc(-c4ccc(OC(F)F)c(OCC5CC5)c4)n3n2)c1	
7.40	N#CNc1cccc(-c2cc3nccc(-c4ccc(OC(F)F)c(OCC5CC5)c4)n3n2)c1	
6.72	FC(F)Oc1ccc(-c2ccnc3cc(-c4cccc(C(F)(F)F)c4)nn23)cc1OCC1CC1	
7.40	CNc1cccc(-c2cc3nccc(-c4ccc(OC(F)F)c(OCC5CC5)c4)n3n2)c1	
7.08	N#CCCNc1cccc(-c2cc3nccc(-c4ccc(OC(F)F)c(OCC5CC5)c4)n3n2)c1	
7.00	FC(F)Oc1ccc(-c2ccnc3cc(-c4cc(Cl)cc(Cl)c4)nn23)cc1OCC1CC1	
7.49	COc1ccc(-c2cc3nccc(-c4ccc(OC(F)F)c(OCC5CC5)c4)n3n2)cc1O	
7.36	FC(F)Oc1ccc(-c2ccnc3cc(-c4cccc(-n5cnnn5)c4)nn23)cc1OCC1CC1	
	O=C(Nc1c(Cl)cncc1Cl)c1ccc(OC(F)F)c(OCC2CC2)c1 [ROFLUMILAST]	inhibition in vivo at 30 mg/kg [6]: 50%; inhibition [7]: Active
7.74	CC(=O)Oc1cccc(-c2cc3nccc(-c4ccc(OC(F)F)c(OCC5CC5)c4)n3n2)c1	
7.49	CS(=O)(=O)CNc1cccc(-c2cc3nccc(-c4ccc(OC(F)F)c(OCC5CC5)c4)n3n2)c1	

pIC50 [1]	SMILES	further results
7.36	CC(C)(C)NC(=O)c1cccc(-c2cc3nccc(-c4ccc(OC(F)F)c(OCC5CC5)c4)n3n2)c1	
7.34	Nc1cccc(-c2cc3nccc(-c4ccc(OC(F)F)c(OCC5CC5)c4)n3n2)c1	
7.00	Fc1cccc(-c2cc3nccc(-c4ccc(OC(F)F)c(OCC5CC5)c4)n3n2)c1	
6.92	CN(C)c1cccc(-c2cc3nccc(-c4ccc(OC(F)F)c(OCC5CC5)c4)n3n2)c1	
7.43	COC(=O)c1cccc(-c2cc3nccc(-c4ccc(OC(F)F)c(OCC5CC5)c4)n3n2)c1	
7.57	FC(F)Oc1ccc(-c2ccnc3cc(-c4cccnc4)nn23)cc1OCC1CC1	pIC50 [2]: 5.46; pIC50 [8]: 8.05; pIC50 [4]: < 5.30; pIC50 [5]: 5.52
7.54	COc1cc(OC)cc(-c2cc3nccc(-c4ccc(OC(F)F)c(OCC5CC5)c4)n3n2)c1	
8.05	O=C(O)c1cccc(-c2cc3nccc(-c4ccc(OC(F)F)c(OCC5CC5)c4)n3n2)c1	
7.38	[O-][n+]1cccc(-c2cc3nccc(-c4ccc(OC(F)F)c(OCC5CC5)c4)n3n2)c1	pIC50 [2]: < 5.30; pIC50 [8]: 7.59; inhibition in vivo at 100 mg/kg [9]: 50%; inhibition [10]: Active; pIC50 [4]: < 5.30; pIC50 [5]: < 5.30; pEC50 [11]: 5.79
7.33	CN(CCN)c1cccc(-c2cc3nccc(-c4ccc(OC(F)F)c(OCC5CC5)c4)n3n2)c1	
7.32	CCOc1cccc(-c2cc3nccc(-c4ccc(OC(F)F)c(OCC5CC5)c4)n3n2)c1	
7.52	COc1cccc(-c2cc3nccc(-c4ccc(OC(F)F)c(OCC5CC5)c4)n3n2)c1	Activity [3]: 44.4%
7.40	CC(C)OC(=O)c1cccc(-c2cc3nccc(-c4ccc(OC(F)F)c(OCC5CC5)c4)n3n2)c1	
7.40	COc1cccc(-c2cc3nccc(-c4ccc(OC)c(OC5CCCC5)c4)n3n2)c1	Activity [12]: 20.1%
7.60	COc1ccc(-c2cc3nccc(-c4ccc(OC(F)F)c(OCC5CC5)c4)n3n2)cc1OC	
7.44	FC(F)Oc1ccc(-c2ccnc3cc(-c4cccc(Cl)c4)nn23)cc1OCC1CC1	
7.00	FC(F)Oc1ccc(-c2ccnc3cc(-c4cccc(N5CCCCC5)c4)nn23)cc1OCC1CC1	
7.52	COc1ccc(-c2ccnc3cc(-c4cc(Cl)ccc4Cl)nn23)cc1OC1CCCC1	
7.27	CC(C)(C)OC(=O)N1CCN(c2cccc(-c3cc4nccc(-c5ccc(OC(F)F)c(OCC6CC6)c5)n4n3)c2)CC1	
6.89	COc1ccc(-c2ccnc3cc(-c4ccc(Br)cc4)nn23)cc1OC1CCCC1	
7.89	FC(F)Oc1ccc(-c2ccnc3cc(-c4cccc(Br)c4)nn23)cc1OCC1CC1	Activity [3]: 57.1%
7.68	Oc1cccc(-c2cc3nccc(-c4ccc(OC(F)F)c(OCC5CC5)c4)n3n2)c1	
7.52	COc1ccc(-c2ccnc3cc(-c4cccc(Br)c4)nn23)cc1OC1CCCC1	Activity [12]: 11.4%
6.70	FC(F)Oc1ccc(-c2ccnc3cc(-c4cc(Cl)ccc4Cl)nn23)cc1OCC1CC1	
7.70	COc1ccc(-c2ccnc3cc(-c4cccc(Cl)c4)nn23)cc1OC1CCCC1	Activity [12]: 19.7%

From ChEMBL document CHEMBL1159102, “Design, synthesis, and evaluation of 2-aryl-7-(3',4'-dialkoxyphenyl)-pyrazolo[1,5-a]pyrimidines as novel PDE-4 inhibitors” (Bioorg Med Chem Lett, 2010)
